# Reference: ChEMBL document CHEMBL4145571, “Ajmaline, Oxindole, and Cytotoxic Macroline-Akuammiline Bisindole Alkaloids from Alstonia penangiana” (J Nat Prod, 2018)
# How the values were obtained:
# [1] = Growth inhibition of human KB/S cells after 72 hrs by MTT assay; assay type: functional
# Procedure, shortened: (§1)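 Values are mean ± SD from three independent experiments. For the KB/VJ300 line with vincristine, 0.1 μM vincristine was added alongside the test compound. The remaining method details come from earlier published procedures.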
# KB/VJ300 [2] = test: Growth inhibition of human KB/VJ300 cells after 72 hrs by MTT assay; assay type: functional; conditions: KB/VJ300, 72 h; procedure, shortened: as §1
# KB/VJ300 [3] = test: Growth inhibition of human KB/VJ300 cells after 72 hrs in presence of 0.1 uM of vincristine by MTT assay; assay type: functional; conditions: KB/VJ300, 72 h; procedure, shortened: as §1
# PC-3 = test: Growth inhibition of human PC3 cells after 72 hrs by MTT assay; assay type: functional, cell-based; conditions: PC-3, 72 h; procedure, shortened: as §1
# LNCaP = test: Growth inhibition of human LNCAP cells after 72 hrs by MTT assay; assay type: functional, cell-based; procedure, shortened: as §1
# MCF7 = test: Growth inhibition of human MCF7 cells after 72 hrs by MTT assay; assay type: functional, cell-based; conditions: MCF7, 72 h; procedure, shortened: as §1
# MDA-MB-231 = test: Growth inhibition of human MDA-MB-231 cells after 72 hrs by MTT assay; assay type: functional, cell-based; conditions: MDA-MB-231, 72 h; procedure, shortened: as §1
# HT-29 = test: Growth inhibition of human HT-29 cells after 72 hrs by MTT assay; assay type: functional, cell-based; conditions: HT-29, 72 h; procedure, shortened: as §1
# HCT-116 = test: Growth inhibition of human HCT116 cells after 72 hrs by MTT assay; assay type: functional, cell-based; conditions: HCT-116, 72 h; procedure, shortened: as §1
# A549 = test: Growth inhibition of human A549 cells after 72 hrs by MTT assay; assay type: functional, cell-based; conditions: A549, 72 h; procedure, shortened: as §1
SMILES,IC50 [1],IC50 (KB/VJ300 [2]),IC50 (KB/VJ300 [3]),IC50 (PC-3),IC50 (LNCaP),IC50 (MCF7),IC50 (MDA-MB-231),IC50 (HT-29),IC50 (HCT-116),IC50 (A549)
C/C=C1/CN2CC[C@@]34c5cc([C@@H](C)[C@H]6[C@@H]7C[C@H]8c9c(c%10ccccc%10n9C)C[C@@H]([C@@H]7CO[C@@H]6O)N8C)c(OC)cc5N(C)[C@H]3[C@@H]2C[C@H]1C4C(=O)OC (stereo partly drawn),2 µM,> 10 µM,> 10 µM,> 10 µM,6.9 µM,3.8 µM,5.2 µM,0.7 µM,6.6 µM,8.3 µM
COc1ccc(CCN(C)CCCC(C#N)(c2ccc(OC)c(OC)c2)C(C)C)cc1OC (stereo not drawn) [VERAPAMIL],–,–,0.1 µM,–,–,–,–,–,–,–
CC[C@]1(O)C[C@H]2CN(CCc3c([nH]c4ccccc34)[C@@](C(=O)OC)(c3cc4c(cc3OC)N(C=O)[C@H]3[C@@](O)(C(=O)OC)[C@H](OC(C)=O)[C@]5(CC)C=CCN6CC[C@]43[C@@H]65)C2)C1 [VINCRISTINE],0.0003 µM,3.9 µM,–,–,–,–,–,–,–,–
